Source: PubChem BioAssay
A selection: hits, their analogues and other compounds. The true share with any hit is near 3%.
HIF act: HIF pathway transcriptional activation; U2OS HRE-luciferase reporter, luminescence; normalized: DMSO 0%, desferrioxamine 100%; activation, % at 7.5 µM (by protocol); 300,000 tested, 0.32% active; AID 1910;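 active = mean activation of at least 10% of the iron chelator positive control signal, with at least half of replicates also reaching 10%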
T cruzi repl: blocks replication of Trypanosoma cruzi; T. cruzi beta-gal in NIH3T3, luminescence, 90 h; inhibition, % (test concentration not listed); 300,000 tested, 1.4% active; AID 1885;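 active = mean inhibition across valid replicates above about 55%, limit read from the data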;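 note: signal also drops with host cell toxicity which is not excluded here; higher percent means less beta-gal luminescence so fewer parasites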
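Read-out: Parasite load inhibition, % | Test system: Mouse NIH/3T3 fibroblasts infected with β-gal-expressing T. cruzi Tulahuen C4 | Amount: 5,000 cells/well | Medium: DMEM, 2% fetal bovine serum | Signal: GalScreen β-gal luminescence, detergent lysis, 60 min | Timing: 3 h attach, ≥90 h co-culture | Also added: Tulahuen C4 trypomastigotes, 5000/well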
AI-2 QS modul: modulates the Vibrio harveyi AI-2 quorum sensing system; 300,000 tested, 0.4% active; Vibrio harveyi JMH597 AI-2 luminescence/OD600 ratio, 9 h; stronger effect = lower value; strain lacks LuxN and CqsS sensors; 0 = neutral-control median; activity change, % at 7.5 µM; AID 2094; in the data active = activity change below about -75%, passing the limit was not always enough;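 note: luminescence divided by OD600 gain over 9 h not by final OD600 alone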
CR mimetic SO: caloric restriction mimetics inhibiting age-related superoxide in yeast. 330,000 tested, 0.18% active. superoxide response (% of plate mean), % at 10 µM. AID 2690. S. cerevisiae aged cells, superoxide DHE fluorescence; stronger effect = lower value;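 active = superoxide response under a set limit, about three screen SD below normal, cut at about 65% in these data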;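 note: yeast aged for seven days with compound at 30 °C before DHE staining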
CendR NRP1 mod: modulators of CendR peptide binding to human neuropilin-1; O14786; FAM-RPARPAR peptide binding to NRP-1, fluorescence polarization; inhibition, % at 25 µM; 360,000 tested, 0.85% active; AID 602438;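 active = inhibition or corrected inhibition above about 18%, plus a signal ratio from 0.5 to 1.5, limit read from the data, passing the limit was not always enough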
V-ATPase pHluor: regulators of yeast V-ATPase proton transport. S. cerevisiae, pHLuorin cytosolic pH fluorescence. response, % at 10 µM. 350,000 tested, 0.37% active; in the data active = response mostly above about 7.3%, no sharp cut-off; inactive = mostly below about 5.4%; note: actives read high
Of the large screens only hits and unclear results are named; the others gave an inactive call.

CCOc1ccc2oc(C(=O)NC3CCN(Cc4ccccc4)CC3)c(C)c2c1	T cruzi repl 61
COC(=O)CNC(=O)C1CCCN1C(=O)CNC(=O)OC(C)(C)C (stereo unspecified)	none
COc1ccc(/C=N/NC(=O)c2cccnc2)cc1O	none
O=C(NCc1cccs1)C1CC(=O)N(C2CCCC2)C1 (stereo unspecified)	HIF act 213.6
Cc1ccc(NC(=O)CCC(=O)c2ccccc2)cc1	none (no result: HIF act, T cruzi repl, AI-2 QS modul, CR mimetic SO)
COc1ccc(CC(=O)Oc2cc(C)ccc2C)cc1	none
O=C(NCCc1c[nH]c2ccccc12)C1CCC(Cn2c(=S)[nH]c3ccccc3c2=O)CC1 (stereo unspecified)	T cruzi repl 75
COC(=O)c1c(C)[nH]c(C)c1C(C)=O	none
O=C1CN(/N=C/c2ccc([N+](=O)[O-])o2)C(=O)N1	T cruzi repl inconclusive, AI-2 QS modul -89 (no result: V-ATPase pHluor)
CC(C)NC(=S)NN=C1c2ccccc2-c2ccccc21	HIF act 26
COc1ccc(CCNC(=O)c2cc(S(=O)(=O)N3CCCCC3)ccc2Cl)cc1	none (no result: HIF act, T cruzi repl, AI-2 QS modul, CR mimetic SO)
Cc1ccc(N2CC(C(=O)Nc3ccc(S(=O)(=O)N4CCOCC4)cc3)CC2=O)cc1 (stereo unspecified)	none
Cc1cc(Nc2ccc(Cl)cc2)nc(N)n1	none
Cc1ccc(-c2csc(C(C#N)=C3CCCC3)n2)cc1	none
CCN(CC)CCN1C(=O)/C(=C\c2ccc(Cl)c([N+](=O)[O-])c2)SC1=Nc1ccc(OC)cc1	T cruzi repl 57
Cc1ccc2c(Cl)c(C(=O)NCC(c3ccco3)N3CCCC3)sc2c1 (stereo unspecified)	none
CC1CCCN(C(=O)C(=O)c2cn(CC(=O)N3CCCCCC3)c3ccccc23)C1 (stereo unspecified)	T cruzi repl 61.9
N#Cc1cccnc1N1CCN(C(=O)COCC(=O)O)CC1	none
O=C(C(=O)N1CCN(c2cccc(Cl)c2)CC1)c1cn(CC(=O)N2CCOCC2)c2ccccc12	CendR NRP1 mod 31.7
CCOC(=O)Nc1ccc2c(c1)Nc1ccccc1S2	T cruzi repl 63
CC(C)c1ccc(NC(=O)CCc2ccccc2)cc1	HIF act 12.1
CC(C)(C)N1C(=O)c2ccccc2NC(=O)C1C(=O)Nc1ccc2c(c1)OCCO2 (stereo unspecified)	none (no result: HIF act, T cruzi repl, AI-2 QS modul, CR mimetic SO, V-ATPase pHluor)
CN(C)S(=O)(=O)c1cc(NC(=O)CNCc2ccccc2)ccc1Cl	none
FC(F)Oc1ccc(NC(=S)NCc2nc3ccccc3[nH]2)cc1	none
CCOc1ccc(C(=O)NNC(=O)c2cc(S(=O)(=O)N3CCOCC3)ccc2Cl)cc1	none (no result: HIF act, T cruzi repl, AI-2 QS modul)
O=C(c1ccc(Cl)cc1)c1cnc(-c2ccccc2)s1	none (no result: HIF act, T cruzi repl, AI-2 QS modul, CR mimetic SO)
Cc1cc(C)c2nc(C)cc(N/N=C/c3ccc(O)cc3)c2c1	T cruzi repl 64
CC(=O)c1ccc(N2CCN(C(=O)C(=O)c3cn(CC(=O)N4CCOCC4)c4ccccc34)CC2)cc1	none (no result: HIF act, T cruzi repl, AI-2 QS modul, CR mimetic SO)
Clc1ccc(C[n+]2cc(-c3ccccc3)n3c2CCCCC3)c(Cl)c1	T cruzi repl 55.1
COc1ccc(-c2nc(N)ncc2-c2ccc(OC)c(OC)c2)c(O)c1	none
CN(C)CCCOC(=O)c1cc2ccccc2o1	CendR NRP1 mod 24.2
O=C(/C=C/Nc1ccc(F)cc1F)c1ccc(Br)cc1	none
Cc1ccc(-c2nnc(SCc3ccc(C#N)cc3)n2Cc2ccco2)cc1	none
Cc1onc(-c2c(Cl)cccc2Cl)c1C(=O)c1c[nH]c(C(=O)NCCCN2CCOCC2)c1	CendR NRP1 mod 23
CCn1c2ccccc2c2cc(/C=N/n3c(-c4cc(C)[nH]n4)n[nH]c3=S)ccc21	none
CCC(C)NC(=O)c1cnn2c1NC(c1cccs1)CC2C(F)(F)F (stereo unspecified)	CendR NRP1 mod 22
O=C(CCc1ccccc1)Nc1ccnn1C1CCN(C/C=C/c2ccccc2)CC1	HIF act 435
N#Cc1c2c(c(NCCOCCO)n3c1nc1ccccc13)CCCC2	none
CCOC(=O)/C=C1\NC2(CCCCC2)Cc2cc(OC)c(OC)cc21	T cruzi repl 60
CC1=C(C(=O)Nc2ccc([N+](=O)[O-])cc2)C(c2cccc(C(F)(F)F)c2)NC(=S)N1c1ccccc1 (stereo unspecified)	T cruzi repl 57
N#Cc1ccccc1NC(=O)CN1CCOCC1	none
Cc1cc(NC(=O)COC(=O)C2CCN(S(=O)(=O)c3ccccc3)CC2)c([N+](=O)[O-])cc1C	CendR NRP1 mod 23
Cc1cnc(C(=O)OCC(=O)N2c3ccccc3NC(=O)C2(C)C)cn1	none
Cc1sc(NC(=O)c2ccco2)c(C(c2cccnc2)N2CCC(C)CC2)c1C (stereo unspecified)	T cruzi repl 72.4
CCN1CCN(c2nc(-c3ccncc3)nc3ccccc23)CC1	T cruzi repl 69 (no result: CendR NRP1 mod, V-ATPase pHluor)
COc1cc2nc(-c3cccs3)oc(=O)c2cc1OC	CendR NRP1 mod 27
C=C(C)COc1ccc(-c2ncncc2-c2ccccc2OC)c(O)c1	T cruzi repl 66.0
Cn1c2ccccc2c2c(C(=O)N3CCN(c4ccccn4)CC3)cn(C3CCCC3)c(=O)c21	CendR NRP1 mod 38.4
Cc1cc(C(=O)CSc2nc(N)cc(N)n2)c(C)n1CC1CCCO1 (stereo unspecified)	none (no result: HIF act, T cruzi repl, AI-2 QS modul)
COc1ccc(CNC(=O)c2cccc(NC(=O)c3ccccc3)c2)cc1	none
O=C(NCc1ccco1)c1ccc2c(c1)N(Cc1ccc(Cl)cc1)CCS2	V-ATPase pHluor 13.5
O=C(NCc1ccc(F)cc1)c1cc(C2CCCCN2C(=O)CCCc2ccccc2)on1 (stereo unspecified)	CendR NRP1 mod 49 (no result: HIF act, T cruzi repl, AI-2 QS modul, CR mimetic SO, V-ATPase pHluor)
Cc1ccc(N(CCC#N)C(=O)CCl)cc1C	T cruzi repl 58.9
Fc1ccc(NC(=S)Nc2cccc3ccccc23)cc1F	none
O=C(CN1CCN(Cc2ccccc2)CC1)NCCc1ccccc1	none
O=C1NCCN(CC2CCN(CC3CCCC3)CC2)C1=O	none (no result: HIF act, T cruzi repl, AI-2 QS modul, CR mimetic SO)
Cc1ccc(NC(=O)Cn2cccc2)c(C)c1	none
COc1cccc(NC(=S)NC(=O)/C=C/c2ccc(F)cc2)c1	none
O=C(NC1CCCC1)C(c1ccccc1)N(Cc1cccnc1)C(=O)Cc1cccs1 (stereo unspecified)	T cruzi repl 67
CCC1C(=O)Nc2ccccc2N1C(=O)COc1ccccc1 (stereo unspecified)	CendR NRP1 mod 26
